Measured values: ChEMBL document CHEMBL3098058, “Imidazole-derived agonists for the neurotensin 1 receptor” (Bioorg Med Chem Lett, 2014)
≈ marks a conversion by molar mass, not a printed value. One block for each compound: values may come before it. Calls of active or inactive are those of the source. The rule behind the calls is not given here.

Legend:
[1] = biological target: T1, Neurotensin receptor type 1 (Homo sapiens, UniProt P30989); test: Agonist activity at NTR1 in human U2OS cells after 1 hr by beta-arrestin GFP reporter gene assay relative to NT peptide; type: cell-based
How it was run: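 U2OS cells expressing NTR1 and a fluorescent β-arrestin reporter, imaged by high-content imaging of receptor–arrestin complex location after activation. EC50 and Emax are calculated relative to the efficacy of NT peptide at a saturating 100 nM.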
Target sequence in this assay (P30989 whole entry): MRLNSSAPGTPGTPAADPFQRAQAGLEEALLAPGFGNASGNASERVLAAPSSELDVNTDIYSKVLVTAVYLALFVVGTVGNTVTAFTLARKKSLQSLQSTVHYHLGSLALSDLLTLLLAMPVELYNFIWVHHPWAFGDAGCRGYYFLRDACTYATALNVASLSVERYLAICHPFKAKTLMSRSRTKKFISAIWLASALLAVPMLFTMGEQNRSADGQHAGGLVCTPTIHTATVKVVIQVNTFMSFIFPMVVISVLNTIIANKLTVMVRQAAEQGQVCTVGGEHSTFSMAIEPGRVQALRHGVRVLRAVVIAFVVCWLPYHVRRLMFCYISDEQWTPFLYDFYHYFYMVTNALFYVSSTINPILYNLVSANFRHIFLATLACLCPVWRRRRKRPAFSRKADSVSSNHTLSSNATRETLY

[2] = biological target: T1, Neurotensin receptor type 1; test: Agonist activity at NTR1 in human U2OS cells after 1 hr by beta-arrestin GFP reporter gene assay; type: cell-based
How it was run: (§1)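 High-content imaging in U2OS cells expressing the receptor of interest (NTR1, NTR2 or GPR35) plus a β-arrestin fluorescent reporter. The read-out is the location of the receptor–arrestin complex after receptor activation.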
Target sequence in this assay (P30989 whole entry): as above

[3] = biological target: T1, Neurotensin receptor type 1; test: Ratio of EC50 for NTR1 in human U2OS cells to EC50 for NTR1 (unknown origin) expressed in CHO cells assessed as Ca2+ mobilization; type: functional, cell-based
Target sequence in this assay (P30989 whole entry): as above

[4] = biological target: T1, Neurotensin receptor type 1; test: Agonist activity at NTR1 (unknown origin) at 10 uM in presence of SR142948A
How it was run: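 NTR1 activation is driven by agonist at 10 μM after preincubation with a known NTR1 antagonist. Antagonist inhibition of this activation is reported as IC50.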
Target sequence in this assay (P30989 whole entry): as above

[5] = Cytotoxicity in human Fa2N-4 cells after 24 hrs; type: cell-based; details: fa2n-4, 24 h, read-out: LC50 (the source's name)
How it was run: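 Fa2N-4 cells are immortalized human hepatocytes. Compounds were exposed for 24 hours. Readout is the LC50 (μM).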

[6] = Metabolic stability in mouse liver microsomes assessed as compound remaining at 1hr; type: ADME, Microsome; details: read-out: Stability
How it was run: (§2)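 Compound stability in human or mouse liver homogenate/microsomes, given as % remaining at 1 hr, run in triplicate.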

[7] = Metabolic stability in human liver microsomes assessed as compound remaining at 1 hr; type: ADME; details: read-out: Stability; how it was run: as §2
[8] = Metabolic stability in human plasma assessed as compound remaining at 3 hrs; type: ADME, cell-free; details: read-out: Stability
[9] = Metabolic stability in mouse plasma assessed as compound remaining at 3 hrs; type: ADME, cell-free; details: read-out: Stability
[10] = Plasma protein binding in mouse at 10 uM; type: ADME, cell-free
How it was run: (§3)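 Plasma protein binding in human or mouse plasma at 1 μM and 10 μM compound, given as % bound.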

[11] = Plasma protein binding in human at 10 uM; type: ADME, cell-free; how it was run: as §3
[12] = Plasma protein binding in mouse at 1 uM; type: ADME, cell-free; how it was run: as §3
[13] = Blood brain permeability of the compound at donor and acceptor pH 7.4 by PAMPA; type: ADME
[14] = Plasma protein binding in human at 1 uM; type: ADME, cell-free; how it was run: as §3
[15] = biological target: Sodium-dependent dopamine transporter (Homo sapiens, UniProt Q01959); test: Inhibition of DAT (unknown origin)
[16] = biological target: T1, Neurotensin receptor type 1; test: Inhibition of NTS1 receptor (unknown origin)
Target sequence in this assay (P30989 whole entry): as above

[17] = Permeability of the compound at donor and acceptor pH 7.4 by PAMPA; type: ADME
[18] = Permeability of the compound at donor pH 6.2 and acceptor pH 7.4 by PAMPA; type: ADME
[19] = Permeability of the compound at donor pH 5.0 and acceptor pH 7.4 by PAMPA; type: ADME
[20] = Aqueous solubility of the compound in pION buffer at pH 7.4; type: physicochemical
[21] = Aqueous solubility of the compound in pION buffer at pH 6.2; type: physicochemical
[22] = Aqueous solubility of the compound in pION buffer at pH 5.0; type: physicochemical
[23] = biological target: T1, Neurotensin receptor type 1; test: Agonist activity at NTR1 (unknown origin) expressed in CHO cells assessed as Ca2+ mobilization by Fluo-4 NW dye-based fluorescence assay relative to NT peptide; type: functional, cell-based
Target sequence in this assay (P30989 whole entry): as above

[24] = biological target: T1, Neurotensin receptor type 1; test: Agonist activity at NTR1 (unknown origin) expressed in CHO cells assessed as Ca2+ mobilization by Fluo-4 NW dye-based fluorescence assay; type: functional, cell-based
[25] = biological target: T1, Neurotensin receptor type 1; test: Agonist activity at NTR1 (unknown origin) expressed in CHO-K1 cells coexpressing coexpressing beta-arrestin/N-terminal deletion mutant of beta-galactosidase fusion protein by chemiluminescence assay relative to NT peptide; type: cell-based
How it was run: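 PathHunter complementation in CHO-K1 cells. NTR1 is fused to the ProLink small enzyme fragment and co-expressed with a β-arrestin fusion to the N-terminal-deleted β-gal enzyme acceptor. Activation drives β-arrestin binding and β-gal fragment complementation, and enzyme activity is read by chemiluminescence.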

[26] = biological target: T1, Neurotensin receptor type 1; test: Agonist activity at NTR1 (unknown origin) expressed in CHO-K1 cells coexpressing beta-arrestin/N-terminal deletion mutant of beta-galactosidase fusion protein by chemiluminescence assay; type: cell-based
How it was run: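 DiscoveRx PathHunter format. CHO-K1 cells express NTR1 fused in frame to the small ProLink β-gal fragment, stably co-expressed with β-arrestin fused to the N-terminal-deletion β-gal enzyme acceptor. Receptor activation recruits β-arrestin, which forces fragment complementation into active β-gal. The resulting enzyme activity is read by chemiluminescence. EC50 and Emax are expressed as % of NT peptide response.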
Target sequence in this assay (P30989 whole entry, looked up, change not shown): as the sequence (P30989 whole entry) above

[27] = biological target: G-protein coupled receptor 35 (Homo sapiens, UniProt Q9HC97); test: Agonist activity at GPR35 in human U2OS cells after 1 hr by beta-arrestin GFP reporter gene assay; type: cell-based; how it was run: as §1
[28] = biological target: Neurotensin receptor type 2 (Homo sapiens, UniProt O95665); test: Agonist activity at NTR2 in human U2OS cells after 1 hr by beta-arrestin GFP reporter gene assay; type: cell-based; how it was run: as §1
Mu-type opioid receptor = Mu-type opioid receptor (Homo sapiens, UniProt P35372); test: Inhibition of MOR (unknown origin)
[29] = biological target: Delta-type opioid receptor (Homo sapiens, UniProt P41143); test: Inhibition of DOR (unknown origin)
Chain of Delta-type opioid receptor (P41143 whole entry): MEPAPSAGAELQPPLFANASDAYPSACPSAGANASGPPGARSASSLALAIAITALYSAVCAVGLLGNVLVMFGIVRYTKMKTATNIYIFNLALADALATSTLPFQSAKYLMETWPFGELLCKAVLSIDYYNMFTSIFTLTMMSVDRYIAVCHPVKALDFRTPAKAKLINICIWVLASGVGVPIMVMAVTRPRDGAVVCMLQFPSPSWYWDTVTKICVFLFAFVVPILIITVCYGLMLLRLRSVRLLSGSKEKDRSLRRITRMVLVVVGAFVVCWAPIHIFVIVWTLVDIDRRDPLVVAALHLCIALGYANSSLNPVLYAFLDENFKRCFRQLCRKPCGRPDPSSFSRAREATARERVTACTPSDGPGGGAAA

Chain of Sodium-dependent dopamine transporter (Q01959 whole entry): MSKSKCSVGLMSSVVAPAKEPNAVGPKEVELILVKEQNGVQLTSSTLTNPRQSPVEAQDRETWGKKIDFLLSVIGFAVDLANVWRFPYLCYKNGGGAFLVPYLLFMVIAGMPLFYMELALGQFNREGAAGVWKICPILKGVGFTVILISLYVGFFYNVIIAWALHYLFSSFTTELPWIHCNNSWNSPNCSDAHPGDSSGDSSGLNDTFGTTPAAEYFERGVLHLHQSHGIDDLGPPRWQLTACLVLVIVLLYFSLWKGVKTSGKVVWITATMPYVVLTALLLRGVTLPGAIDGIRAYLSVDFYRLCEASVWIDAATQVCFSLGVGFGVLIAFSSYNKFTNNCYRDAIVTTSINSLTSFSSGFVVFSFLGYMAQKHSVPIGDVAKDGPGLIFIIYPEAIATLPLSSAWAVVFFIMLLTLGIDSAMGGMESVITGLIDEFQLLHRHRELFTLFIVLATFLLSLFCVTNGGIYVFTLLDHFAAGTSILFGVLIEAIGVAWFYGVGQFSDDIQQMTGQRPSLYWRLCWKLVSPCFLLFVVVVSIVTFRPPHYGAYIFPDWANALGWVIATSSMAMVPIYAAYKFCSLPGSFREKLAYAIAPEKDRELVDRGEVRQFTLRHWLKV
Chain of G-protein coupled receptor 35 (Q9HC97 whole entry): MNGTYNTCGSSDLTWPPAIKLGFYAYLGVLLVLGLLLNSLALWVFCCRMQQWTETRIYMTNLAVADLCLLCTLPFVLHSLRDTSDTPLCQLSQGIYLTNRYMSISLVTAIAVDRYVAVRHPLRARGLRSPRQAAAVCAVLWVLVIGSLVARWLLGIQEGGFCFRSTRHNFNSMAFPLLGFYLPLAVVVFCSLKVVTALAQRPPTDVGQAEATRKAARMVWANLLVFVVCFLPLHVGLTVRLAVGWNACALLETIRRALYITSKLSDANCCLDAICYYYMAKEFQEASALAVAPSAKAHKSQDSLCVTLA
Chain of Neurotensin receptor type 2 (O95665 whole entry): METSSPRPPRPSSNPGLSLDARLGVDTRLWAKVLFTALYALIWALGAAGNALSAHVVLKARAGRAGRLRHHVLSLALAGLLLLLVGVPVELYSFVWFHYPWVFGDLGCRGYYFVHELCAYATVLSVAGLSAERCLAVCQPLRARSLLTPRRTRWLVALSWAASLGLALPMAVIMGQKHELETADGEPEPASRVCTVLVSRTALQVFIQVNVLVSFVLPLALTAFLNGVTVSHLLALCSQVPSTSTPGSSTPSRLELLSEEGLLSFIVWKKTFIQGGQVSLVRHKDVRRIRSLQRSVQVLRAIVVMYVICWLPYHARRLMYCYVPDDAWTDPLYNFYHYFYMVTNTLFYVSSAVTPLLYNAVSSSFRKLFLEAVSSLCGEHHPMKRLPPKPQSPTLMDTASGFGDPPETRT
Chain of Mu-type opioid receptor (P35372 whole entry): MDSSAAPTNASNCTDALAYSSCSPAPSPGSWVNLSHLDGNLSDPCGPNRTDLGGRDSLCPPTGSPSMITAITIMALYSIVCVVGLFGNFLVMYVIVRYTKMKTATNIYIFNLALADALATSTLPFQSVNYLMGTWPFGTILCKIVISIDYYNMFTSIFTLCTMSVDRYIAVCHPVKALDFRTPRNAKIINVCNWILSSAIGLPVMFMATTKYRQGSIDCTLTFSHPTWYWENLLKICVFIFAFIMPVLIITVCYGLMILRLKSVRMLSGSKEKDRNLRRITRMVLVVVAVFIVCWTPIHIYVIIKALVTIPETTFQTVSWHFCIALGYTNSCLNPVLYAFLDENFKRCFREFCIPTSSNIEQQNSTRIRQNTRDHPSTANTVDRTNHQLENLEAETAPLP

Structure (SMILES): COc1ccccc1-c1nc(C(=O)N[C@@H](CC(C)C)C(=O)O)cn1-c1ccncc1
EC50 [2]: > 80 µM

Structure (SMILES): COc1cccc(OC)c1-c1nc(C(=O)N[C@@H](CC(C)C)C(=O)O)cn1-c1ccnc2ccccc12
Emax [1]: 59%
EC50 [2]: 3.8 µM

Structure (SMILES): COc1ccccc1-c1nc(C(=O)N[C@@H](CC(C)C)C(=O)O)cn1-c1ccnc2cc(Cl)ccc12
Emax [1]: 100%
EC50 [2]: 56 µM

Structure (SMILES): CC(C)C[C@H](NC(=O)c1cn(-c2ccnc3cc(Cl)ccc23)c(-c2ccccc2)n1)C(=O)O
Emax [1]: 100%
EC50 [2]: 72 µM

Structure (SMILES): COc1cccc(OC)c1-c1nc(C(=O)N[C@@H](CC(C)C)C(=O)O)cn1-c1ccnc2cc(Cl)ccc12
Ratio EC50 [3]: 5
Activity [4]: inactive
CC50 [5]: > 50 µM
remaining at 1 h [6]: 59%
remaining at 1 h [7]: 100%
remaining at 3 h [8]: 100%
remaining at 3 h [9]: 100%
PPB [10]: 91.4%
PPB [11]: 98.7%
PPB [12]: 92.2%
permeability [13]: 1.2 ×10⁻⁶ cm/s
PPB [14]: 98.7%
Ki [15]: > 10 µM
Ki [16]: 10 µM
permeability [17]: 6 ×10⁻⁶ cm/s
permeability [18]: 17 ×10⁻⁶ cm/s
permeability [19]: 363 ×10⁻⁶ cm/s
solubility [20]: > 99 µM
solubility [21]: > 99 µM
solubility [22]: > 99 µM
Emax [23]: 93%
EC50 [24]: 0.298 µM
Emax [25]: 100%
EC50 [26]: 6.1 µM
EC50 [27]: > 40 µM
EC50 [28]: > 80 µM
Emax [1]: 79%
EC50 [2]: 2 µM

Structure (SMILES): COc1cccc(OC)c1-c1nc(C(=O)NC2(C(=O)O)C3CC4CC(C3)CC2C4)cn1-c1ccnc2cc(Cl)ccc12 (stereo not drawn)
Emax [1]: 100%
EC50 [2]: 46 µM

Structure (SMILES): COc1cccc(OC)c1-c1nc(C(=O)N[C@@H](CC(C)C)C(=O)O)cn1-c1cccc2ccccc12
CC50 [5]: > 50 µM
remaining at 1 h [6]: 76%
remaining at 1 h [7]: 100%
remaining at 3 h [8]: 76%
remaining at 3 h [9]: 76%
PPB [10]: 95.4%
PPB [11]: 98%
PPB [12]: 96.4%
permeability [13]: 1.1 ×10⁻⁶ cm/s
PPB [14]: 97.9%
permeability [17]: 12 ×10⁻⁶ cm/s
permeability [18]: 145 ×10⁻⁶ cm/s
permeability [19]: 953 ×10⁻⁶ cm/s
solubility [20]: > 297 µM
solubility [21]: > 297 µM
solubility [22]: 247 µM (≈ 120 µg/mL)
Emax [1]: 93%
EC50 [2]: 2.3 µM

Structure (SMILES): CC(C)C[C@H](NC(=O)c1cn(-c2ccnc3cc(Cl)ccc23)c(-c2c(Cl)cccc2Cl)n1)C(=O)O
Emax [1]: 80%
EC50 [2]: 5.2 µM

Structure (SMILES): COc1cccc(OC)c1-c1cc(C(=O)N[C@@H](CC(C)C)C(=O)O)nn1-c1ccnc2cc(Cl)ccc12
Ratio EC50 [3]: 5
Ki (Mu-type opioid receptor): 3.4 µM
Ki [29]: 5.2 µM
CC50 [5]: > 50 µM
remaining at 1 h [6]: 46%
remaining at 1 h [7]: 76%
remaining at 3 h [8]: 88.9%
remaining at 3 h [9]: 70.7%
PPB [10]: 97.1%
PPB [11]: 99.7%
PPB [12]: 96.6%
permeability [13]: 4.8 ×10⁻⁶ cm/s
PPB [14]: 99.6%
Ki [15]: > 10 µM
Ki [16]: 3.3 µM
permeability [18]: 725 ×10⁻⁶ cm/s
permeability [19]: 1270 ×10⁻⁶ cm/s
solubility [20]: > 296 µM
solubility [21]: > 296 µM
solubility [22]: 113 µM (≈ 59.1 µg/mL)
EC50 [24]: < 0.156 µM
EC50 [26]: > 33 µM
EC50 [27]: > 40 µM
EC50 [28]: > 80 µM
Emax [1]: 100%

Structure (SMILES): CC(C)C[C@H](NC(=O)c1cn(-c2ccnc3ccccc23)c(-c2ccccc2)n1)C(=O)O
EC50 [2]: > 80 µM

Structure (SMILES): CC(C)C[C@H](NC(=O)c1cn(-c2ccncc2)c(-c2ccccc2)n1)C(=O)O
EC50 [2]: > 80 µM

Results, then the compound that gave them:

Emax [1]: 100%
EC50 [2]: 66 µM
Structure (SMILES): COc1cccc(OC)c1-c1nc(C(=O)N[C@@H](CC(C)C)C(=O)O)cn1-c1ccncc1

EC50 [2]: > 80 µM
Structure (SMILES): COc1cccc(OC)c1-c1cc(C(=O)NC2(C(=O)O)C3CC4CC(C3)CC2C4)nn1-c1ccc(C(=O)N(C)CCCN(C)C)cc1C(C)C (stereo not drawn)

EC50 [2]: > 80 µM
Structure (SMILES): COc1ccccc1-c1nc(C(=O)N[C@@H](CC(C)C)C(=O)O)cn1-c1ccnc2ccccc12

Emax [1]: 98%
EC50 [2]: 0.97 µM
Structure (SMILES): COc1ccccc1-c1cc(C(=O)N[C@H](CC(C)C)C(=O)O)nn1-c1ccnc2cc(Cl)ccc12

Emax [1]: 50%
EC50 [2]: 9.4 µM
Structure (SMILES): COc1cccc(OC)c1-c1nc(C(=O)N[C@H](CC(C)C)C(=O)O)cn1-c1ccnc2cc(Cl)ccc12

Emax [1]: 78%
EC50 [2]: 9.2 µM
Structure (SMILES): Cc1cccc(C)c1-c1nc(C(=O)N[C@@H](CC(C)C)C(=O)O)cn1-c1ccnc2cc(Cl)ccc12

Emax [1]: 100%
EC50 [2]: 31 µM
Structure (SMILES): COc1cccc(OC)c1-c1cc(C(=O)NC2(C(=O)O)C3CC4CC(C3)CC2C4)nn1-c1ccnc2cc(Cl)ccc12 (stereo not drawn) [REMINERTANT]

EC50 [2]: > 80 µM
Structure (SMILES): COc1cccc(OC)c1-c1nc(C(=O)N[C@@H](CC(C)C)C(=O)O)cn1-c1ccc(C)cc1

EC50 [2]: > 80 µM
Structure (SMILES): COc1ccc(-c2nc(C(=O)N[C@@H](CC(C)C)C(=O)O)cn2-c2ccnc3cc(Cl)ccc23)c(OC)c1
